Bioassay records deposited in PubChem BioAssay by The Scripps Research Institute Molecular Screening Center.
Compounds with a hit are over-represented: about 3% of the library has one in this group of screens.
TAAR1 ag: human TAAR1 agonism. activation, % at 3 µM. Q96RJ0. CHO RD-HGA16 TAAR1, Fluo-8 calcium fluorescence; vehicle wells 0%, saturating PEA agonist 100%. AID 624467. 360,000 compounds, 0.99% hits;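 active = activation above the mean activation of all test compounds in the run plus 3 SD, cut at about 38% in these data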
Target sequence (Q96RJ0 whole entry, looked up): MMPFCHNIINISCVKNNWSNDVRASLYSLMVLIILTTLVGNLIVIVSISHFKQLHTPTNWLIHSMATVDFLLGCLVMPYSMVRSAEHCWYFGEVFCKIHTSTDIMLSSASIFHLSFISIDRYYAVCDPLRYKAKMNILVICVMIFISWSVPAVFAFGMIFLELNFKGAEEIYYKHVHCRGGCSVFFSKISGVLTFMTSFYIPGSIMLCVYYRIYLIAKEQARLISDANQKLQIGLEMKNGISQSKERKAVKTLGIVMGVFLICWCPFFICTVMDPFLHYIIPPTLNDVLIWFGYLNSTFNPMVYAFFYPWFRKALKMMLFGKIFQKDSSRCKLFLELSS
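Assay system – CHO-derived RD-HGA16 cells with stable Gα16 and human TAAR1 · Compound dosing – one-point dosing at 3 µM (nominal) · Incubation – 17-24 h seeding, 75 min 37 °C dye, 30 min RT · Measured by – kinetic Fluo-8 calcium fluorescence · Control set – DMSO vehicle as 0%, PEA at EC100 as 100% · Repeats – single well for each compound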
CHRM4 agonist: CHRM4 agonism in calcium assay | 360,000 compounds, 0.14% hits | P08173 | CHO-K1 hM4/Gqi5, Fluo-8 calcium fluorescence; vehicle 0%, full acetylcholine response 100% | activation, % at 3 µM | AID 624127;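 active = activation above the run mean over all test wells plus 3 SD, cut at about 32% in these data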;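 also: peak over basal fluorescence ratio per well then scaled between controls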
CHRM4 antagonist: antagonists of human muscarinic M4 receptor (CHRM4); CHO-hM4 cells, ACh EC80, Fluo-8 calcium fluorescence; P08173; inhibition, % at 3 µM; 360,000 compounds, 0.73% hits;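 active = inhibition above its plate's cutoff, the mean inhibition of sample wells plus 3 SD, cut at about 27% in these data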
M4 PAM: CHRM4 positive allosteric modulation. CHO-K1 hM4/Gqi5, Fluo-8 calcium fluorescence, ACh EC20; 0% = ACh EC20, 100% = maximal ACh. activation, % at 3 µM. 360,000 compounds, 0.4% hits. AID 624126;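 active = activation above its plate's cutoff, the mean activation of sample wells plus 3 SD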
TAAR1 antagonist: human TAAR1 antagonism; Q96RJ0; 360,000 compounds, 1.5% hits; inhibition, % at 3 µM; CHO RD-HGA16 TAAR1, Fluo-8 calcium fluorescence, antagonist;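 active = inhibition above a per-plate cutoff, the mean inhibition of test compounds on that plate plus 3 SD, cut at about 49% in these data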
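Material: CHO RD-HGA16 cells bearing hTAAR1; compound dosing: one-point dosing, 3 µM nominal final; schedule: dye loading 75 min at 37 °C, then 30 min room temperature; measured by: calcium fluorescence with Fluo-8; control set: vehicle and agonist controls; replication: n of 1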
Each line names hits and unclear results; the compound was inactive in the other large screens.

COc1ccc(-c2c(C)oc3c(CN4CCOCC4)c(O)ccc3c2=O)cc1	none
COC(=O)c1ccc2c(c1)sc(=NC(=O)CCS(=O)(=O)c1ccccc1)n2C	M4 PAM 18
COC(=O)[C@H](Cc1ccccc1)NC(=O)NC(C)CCc1ccccc1 (some centres not stated)	TAAR1 ag 45
CCCCNc1cccc2c1S(=O)(=O)N[C@@H](CC(C)C)CO2	none (no result: CHRM4 agonist, CHRM4 antagonist, M4 PAM)
CCCCOc1ccc(C(=O)NCCN2CCC(n3c(=O)[nH]c4ccccc43)CC2)cc1	CHRM4 antagonist 59
O=C1OC(C(=O)Nc2ccccc2)Cc2ccccc21 (configuration not stated)	none
O=C1CCCN2N=C(SCC(=O)Nc3cccc(Cl)c3)SC2=N1	none
C1=CN2CCC1C(c1ccccc1)C2 (configuration not stated)	CHRM4 antagonist 36
COC(=O)Cc1ccc(OC2(C)CCN(Cc3csc4ccccc34)C2)cc1 (configuration not stated)	CHRM4 antagonist 54
O=C(C[C@H]1C/C=C\CC[C@H](Cc2ccc(F)cc2)C(=O)O[C@@H](c2ccccc2)CNC1=O)N[C@H](CO)Cc1ccccc1	TAAR1 ag 53, TAAR1 antagonist 56
COC(=O)[C@]12C[C@H](CC(=O)NCc3ccccc3)C(=O)N(Cc3ccccc3)C1=C[C@H](C(C)C)O[C@@H]2C1CC1	none (no result: CHRM4 agonist, CHRM4 antagonist, M4 PAM)
C=CCN1C(=O)c2n[nH]c(C(C)C)c2C1c1ccc2c(c1)OCO2 (configuration not stated)	none (no result: CHRM4 agonist, CHRM4 antagonist, M4 PAM)
C[C@@]12C(=O)Nc3ccc(F)cc3C(=O)N1[C@H]1c3ccccc3OC[C@@H]1[C@@H]2c1ccccc1	CHRM4 antagonist 89 (no result: TAAR1 ag, TAAR1 antagonist)
CCN1/C(=C\c2ccc3cc(C)ccc3[n+]2CC)Sc2cc(C)c(C)cc21	none
CCCS(=O)(=O)NC(=O)C1(C)CCN(C(=O)c2cc(C(C)(C)C)nn2C)C1 (configuration not stated)	none
COc1ccc(-c2cc(NC(C)=O)c3ncc(-c4ccc(OC)c(OC)c4)n3c2)cc1OC	none
COCCNC(=O)C1CCCN(Cc2ccc(C#N)cc2)CC1 (configuration not stated)	none
CC(OC(=O)c1cc(Br)ccc1O)C(=O)Nc1ccc(S(=O)(=O)N2CCCC2)cc1 (configuration not stated)	TAAR1 antagonist 52
CCCNC(=O)c1noc2c1CCc1ccccc1-2	none
CC(C)Oc1ccccc1/C=N/NC(=O)C1CCCC1	none
O=C1NC[C@H](Cc2ccc(O)cc2)N(C[C@@H]2CCCN2C[C@H](Cc2ccc(O)cc2)N2C[C@H](Cc3ccccc3)N(CCc3ccccc3)C(=O)C2=O)C1=O	none
O=C1C=C(O)CC(c2ccc(Cl)c(Cl)c2)C1 (configuration not stated)	none
COc1ccc(CCNC(=O)c2ccc3c(c2)N(Cc2ccc(F)cc2)CCS3)cc1OC	TAAR1 antagonist 59.4
COc1cc(N/C(=C\C(=O)c2ccccc2)c2ccccc2)ccc1Cl	none (no result: CHRM4 agonist, CHRM4 antagonist, M4 PAM)
COc1ccc(C(=O)Nc2ccc(S(=O)(=O)N3CCc4ccccc43)cc2)cc1	CHRM4 antagonist 41.5, TAAR1 antagonist 50.8
CCOC(=O)c1[nH]c(C)c(C(=O)Nc2ccc(Cl)cc2)c1C	TAAR1 ag 39
Cc1ccc(S(=O)(=O)c2ccc([N+](=O)[O-])o2)cc1	CHRM4 antagonist 36
COc1ccc(C2CC(=O)C(c3ccc(Br)cc3)=CN2Cc2ccccc2)cc1 (configuration not stated)	none (no result: CHRM4 agonist, CHRM4 antagonist, M4 PAM)
Cc1ccc2c(CC(=O)NC3CCS(=O)(=O)C3)coc2c1C (configuration not stated)	M4 PAM 18
CC(C)C[C@H]1CN=C(Nc2ccccc2)N1CCc1cccc(F)c1	CHRM4 agonist 126, CHRM4 antagonist 62 (no result: TAAR1 ag, TAAR1 antagonist)
Clc1ccc(-n2ncc3c(NCC4CCCO4)ncnc32)cc1 (configuration not stated)	CHRM4 antagonist 36.8, TAAR1 antagonist 53.3
Cn1c(CSCc2ccc(F)cc2)nnc1SCC(=O)Nc1nccs1	none
COc1cc(/C=C2/SC(=S)N(CC3CCCO3)C2=O)ccc1O (configuration not stated)	TAAR1 ag 42, CHRM4 agonist 33
O=C1c2ccccc2C(=O)N1Cc1cc(-c2ccc(Cl)cc2)no1	TAAR1 antagonist 49.3
CC1CCC(C(C)C)C(OC(=O)Cn2c(-c3ccc(Br)cc3)[n+](C)c3ccccc32)C1 (configuration not stated)	none
CN1CCN(C2Cc3ccccc3Sc3cc(C(F)(F)F)ccc32)CC1 (configuration not stated)	TAAR1 ag 51 (no result: CHRM4 agonist, CHRM4 antagonist, M4 PAM)
O=C1NC[C@H](Cc2ccccc2)N(CC2CCN(CCC34CC5CC(CC(C5)C3)C4)CC2)C1=O	none
CCNC(=O)C1(C)CCN(Cc2csc(-c3ccccc3)n2)C1 (configuration not stated)	none
Cc1cccc(OCC(=O)N(Cc2ccc(N(C)C)cc2)C2CCS(=O)(=O)C2)c1 (configuration not stated)	none
CS(=O)(=O)c1ccc2nc(NC(=O)c3ccc(NS(=O)(=O)c4ccc(F)c(F)c4)cc3)sc2c1	none
COC(=O)[C@]12C[C@H](CC(=O)N3CCCC3)C(=O)N(Cc3ccc4c(c3)OCO4)C1=C[C@H](C(C)(C)C)O[C@@H]2C	none (no result: CHRM4 agonist, CHRM4 antagonist, M4 PAM)
CCOc1cc(OCC)cc(C(=O)N2CCC[C@@H]2C(=O)N2CCC[C@H]2C(=O)NCc2ccccc2)c1	none (no result: CHRM4 agonist, CHRM4 antagonist, M4 PAM)
CCCCNC(=S)NCC(c1ccccc1)c1c[nH]c2ccccc12 (configuration not stated)	none
O=C(NC1CCCCC1)C(c1ccccc1)N1CCCC1 (configuration not stated)	CHRM4 antagonist 46
O=C(Nc1ccccc1C(F)(F)F)N1CCCCCC1	none
COc1cc(C=C2CCCC(=Cc3ccc(OCC4CO4)c(OC)c3)C2=O)ccc1OCC1CO1 (configuration not stated)	TAAR1 antagonist 61
CC(=O)C(C(C)=O)c1c(Cl)c(O)c(O)c2c(C(=O)c3ccccc3)coc12	TAAR1 ag 39
COc1ccccc1CNC(=O)c1csc(Cc2ccc(Cl)cc2)n1	TAAR1 antagonist 50
CCOc1ccc(NC(=O)CCC(=O)NNC(=O)Nc2cccc(Cl)c2)cc1	TAAR1 ag 43
CCC(=O)N/N=C/c1ccc(-c2ccc([N+](=O)[O-])cc2)o1	none
Cc1oc2c(CN3CCCC3)c(O)ccc2c(=O)c1-c1ccc(Br)cc1	CHRM4 antagonist 70
OC(c1ccc(Cl)c(F)c1)c1ncc(-c2cccc(F)c2)[nH]1 (configuration not stated)	none
Oc1ccccc1CNc1ccc(Br)cn1	CHRM4 antagonist 33, TAAR1 antagonist 71
Cc1ccc(N2C(=O)CCSC23C(=O)Nc2ccccc23)cc1 (configuration not stated)	CHRM4 antagonist 27
